Experimental data published in ChEMBL document CHEMBL4196071, “Discovery of tetrahydrocarbazoles with potent hypoglycemic and hypolipemic activities” (Eur J Med Chem, 2018).
Activity calls are given as the source filed them. No cut-off for these calls is given here.

Assays:
Type in all cases: cell-based
[1] = molecular target: T1, AMP-activated protein kinase, AMPK (Homo sapiens) (UniProt P54646+O43741+P54619+Q9UGJ0+Q9Y478+Q13131+Q9UGI9); experiment: Activation of AMPK in human HepG2 cells assessed as induction of glucose consumption at 10 uM treated over 24 hrs by glucose oxidase method relative to control
In short: (§1)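 HepG2 cells kept in DMEM (25 mM D-glucose) with 10% serum at 37 °C, 5% CO2. At 80-90% confluence the medium was switched to serum-free RPMI-1640 with 11.1 mM glucose and 0.2% BSA. Compounds in DMSO (0.5% v/v vehicle control) were given for 24 h. Medium glucose was read by glucose oxidase; consumption = cell-free blank wells minus cell wells. Student's t test against control.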

HepG2 [2] = experiment: Activation of AMPKalpha in human HepG2 cells assessed as ACC phosphorylation at Ser79 residue at 10 uM by Western blot analysis
In short: (§2)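 HepG2 cells were treated at 10 μM and lysed in pH 7.5 Tris buffer containing NaF, β-glycerophosphate, EDTA/EGTA, Triton X-100 and protease inhibitors, then cleared at 10,000 × g for 30 min at 4 °C. Equal lysate volumes were run on 8% SDS-PAGE and transferred to PVDF. Blots were probed for p-AMPKα (Thr172) and p-ACC (Ser79) with HRP secondary antibodies.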

HepG2 [3] = experiment: Induction of AMPKalpha phosphorylation at Thr172 residue in human HepG2 cells at 10 uM by Western blot analysis; in short: as §2
[4] = molecular target: T1, AMP-activated protein kinase, AMPK (Homo sapiens); experiment: Activation of AMPK in human HepG2 cells assessed as induction of glucose consumption at 1 uM treated over 24 hrs by glucose oxidase method relative to control; in short: as §1
[5] = molecular target: T1, AMP-activated protein kinase, AMPK (Homo sapiens); experiment: Activation of AMPK in human HepG2 cells assessed as induction of glucose consumption at 0.1 uM treated over 24 hrs by glucose oxidase method relative to control; in short: as §1
[6] = molecular target: T1, AMP-activated protein kinase, AMPK (Homo sapiens); experiment: Activation of AMPK in human HepG2 cells assessed as induction of glucose consumption treated over 24 hrs by glucose oxidase method; in short: as §1
[7] = molecular target: T1, AMP-activated protein kinase, AMPK (Homo sapiens); experiment: Activation of AMPK in human HepG2 cells assessed as induction of glucose consumption at 1 mM treated over 24 hrs by glucose oxidase method relative to control; in short: as §1

Structure (SMILES) | Activity [1] | Activity [4] | Activity [5] | Activity [6] | Activity [7] | Activity (HepG2 [2]) | Activity (HepG2 [3])
O=C(O)C1CCc2c(c3cc(OCc4ccccc4)ccc3n2C(=O)c2ccc(Cl)cc2)C1 (stereo in doubt; 7a) | 72.9 to 82.5% | 30.2% | 15.5% | Dose-dependent effect | – | Active | Active
O=C(O)C1CCc2c(c3cc(OCc4ccccc4)ccc3n2C(=O)c2ccc(Cl)cc2)C1 (single isomer, unassigned; (-)) | 76.4 to 85.5% | 35.6% | 12.9% | Dose-dependent effect | – | Active | Active
O=C(O)C1CCc2[nH]c3ccc(OCc4ccccc4)cc3c2C1 (configuration not stated) | 48.4 to 52.3% | 37.2% | 29% | Dose-dependent effect | – | Active | Active
O=C(O)C1CCc2c(c3cc(OCc4ccc(F)cc4)ccc3n2C(=O)c2ccc(Cl)cc2)C1 (configuration not stated) | 53.4 to 68.8% | 20.1% | 0.11% | Dose-dependent effect | – | – | –
CN(C)C(=N)NC(=N)N | – | – | – | – | 60.4 to 63.7% | – | –
Cc1ccc(Cn2c3c(c4cc(OCc5ccccc5)ccc42)CC(C(=O)O)CC3)cc1 (configuration not stated) | 42.2% | – | – | – | – | – | –

Now from value to compound, other results behind:

Activity [1] | Activity [4] | Activity [5] | Activity [6] | Activity [7] | Structure (SMILES) | Activity (HepG2 [2]) | Activity (HepG2 [3])
50.5% | – | – | – | – | COc1ccc2c(c1)c1c(n2C(=O)c2ccc(Cl)cc2)CCC(C(=O)O)C1 (configuration not stated) | – | –
47.5% | – | – | – | – | Cc1nc(C)c(COc2ccc3c(c2)c2c(n3C(=O)c3ccc(Cl)cc3)CCC(C(=O)O)C2)nc1C (configuration not stated) | Active | Active
62.1 to 68.7% | 32.2% | 4.89% | Dose-dependent effect | – | CC(Oc1ccc2c(c1)c1c(n2C(=O)c2ccc(Cl)cc2)CCC(C(=O)O)C1)c1ccccc1 (configuration not stated) | Active | Active
27.5% | – | – | – | – | O=C(O)c1ccccc1-c1ccc(Cn2c3c(c4cc(OCc5ccccc5)ccc42)CC(C(=O)O)CC3)cc1 (configuration not stated) | – | –
34.3% | – | – | – | – | O=C(O)C1CCc2c(c3cc(OCc4ccccc4)ccc3n2Cc2ccc(F)cc2)C1 (configuration not stated) | – | –
75.2% | – | – | – | – | O=C(O)C1CCc2c(c3cc(OCc4ccccc4)ccc3n2C(=O)c2ccc(F)cc2)C1 (configuration not stated) | – | –
